Laboratory results from ChEMBL document CHEMBL2021785, “Compounds of Alpinia katsumadai as potential efflux inhibitors in Mycobacterium smegmatis” (2012).
≈ marks a conversion by molar mass, not a printed value.

Legend:
[1] = test system: Mycolicibacterium smegmatis MC2 155; assay: Inhibition of Multidrug resistance efflux pump in Mycobacterium smegmatis mc2 155 assessed as modulation of rifampicin-mediated antibacterial activity measuring fractional inhibitory concentration index at 64 mg/L after 72 hrs by MTT assay
Summary of the method: (§1)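 Checkerboard-type modulation by broth dilution in MHB with DMSO-dissolved modulators: either modulator held constant (half its MIC) with two-fold serially diluted antibiotic/EtBr, or antibiotic fixed with modulator serially diluted. Final inoculum 5 × 10^5 cfu/mL, 37 °C, 72 h, MTT read-out. Modulation factor quantifies shift in antibiotic/EtBr MIC; FICI assesses combination effect.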

[2] = test system: Mycolicibacterium smegmatis MC2 155; assay: Inhibition of Multidrug resistance efflux pump in Mycobacterium smegmatis mc2 155 assessed as modulation of EtBr-mediated antibacterial activity measuring ratio of EtBr MIC to EtBr and compound MIC at 64 mg/L after 72 hrs by MTT assay; summary of the method: as §1
[3] = test system: Mycolicibacterium smegmatis MC2 155; assay: Inhibition of Multidrug resistance efflux pump in Mycobacterium smegmatis mc2 155 assessed as modulation of rifampicin-mediated antibacterial activity measuring ratio of rifampicin MIC to rifampicin and compound MIC at 64 mg/L after 72 hrs by MTT assay; summary of the method: as §1
[4] = test system: Mycolicibacterium smegmatis MC2 155; assay: Inhibition of Multidrug resistance efflux pump in Mycobacterium smegmatis mc2 155 assessed as modulation of isoniazid-mediated antibacterial activity measuring ratio of isoniazid MIC to isoniazid and compound MIC at 64 mg/L after 72 hrs by MTT assay; summary of the method: as §1
[5] = test system: Mycolicibacterium smegmatis MC2 155; assay: Inhibition of Multidrug resistance efflux pump in Mycobacterium smegmatis mc2 155 assessed as modulation of ciprofloxacin-mediated antibacterial activity measuring ratio of ciprofloxacin MIC to ciprofloxacin and compound MIC at 64 mg/L after 72 hrs by MTT assay; summary of the method: as §1
[6] = test system: Mycolicibacterium smegmatis MC2 155; assay: Inhibition of Multidrug resistance efflux pump in Mycobacterium smegmatis mc2 155 assessed as modulation of rifampicin-mediated antibacterial activity measuring reduction in MIC at 1/2 of MIC after 72 hrs by MTT assay relative to control; summary of the method: as §1
[7] = test system: Mycolicibacterium smegmatis MC2 155; assay: Inhibition of Multidrug resistance efflux pump in Mycobacterium smegmatis mc2 155 assessed as EtBr accumulation measuring relative fluorescence at half the MIC measured for 60 mins by spectrophotometry relative to control
Summary of the method: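 Overnight 7H9/ADC culture (37 °C, 100 rpm) centrifuged and resuspended in PBS with 0.05% Tween 80 to OD600 0.4. Cells mixed 1:1 with test solutions containing 0.5 mg/L EtBr and 0.4% glucose, compounds from MIC down to 1/16 MIC. Fluorescence (ex 531/em 590 nm) read every 50 s at 37 °C for 60 min; repeated at least three times.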

[8] = test system: Mycolicibacterium smegmatis; assay: Antibacterial activity against Mycobacterium smegmatis mc2 155 after 72 hrs by MTT assay; type: functional; details: str. MC2 155, 72 h
Summary of the method: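 Broth dilution in Mueller-Hinton broth; compounds dissolved in DMSO, two-fold serial dilutions; inoculum adjusted to McFarland 0.5 and diluted to final 5 × 10^5 cfu/mL; cells pre-grown on Columbia blood agar with 5% horse blood, 37 °C, 72 h. Plates incubated 37 °C for 72 h; MIC read after MTT as lowest concentration inhibiting growth.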

[9] = test system: Mycolicibacterium smegmatis MC2 155; assay: Inhibition of Multidrug resistance efflux pump in Mycobacterium smegmatis mc2 155 assessed as modulation of EtBr-mediated antibacterial activity measuring fractional inhibitory concentration index at 64 mg/L after 72 hrs by MTT assay; summary of the method: as §1
[10] = test system: Mycolicibacterium smegmatis MC2 155; assay: Inhibition of Multidrug resistance efflux pump in Mycobacterium smegmatis mc2 155 assessed as modulation of EtBr-mediated antibacterial activity measuring reduction in MIC at 1/2 of MIC after 72 hrs by MTT assay relative to control; summary of the method: as §1
[11] = test system: Mycolicibacterium smegmatis MC2 155; assay: Inhibition of Multidrug resistance efflux pump in Mycobacterium smegmatis mc2 155 assessed as modulation of ethambutol-mediated antibacterial activity measuring ratio of ethambutol MIC to ethambutol and compound MIC at 64 mg/L after 72 hrs by MTT assay; summary of the method: as §1
[12] = test system: Mycolicibacterium smegmatis MC2 155; assay: Inhibition of Multidrug resistance efflux pump in Mycobacterium smegmatis mc2 155 assessed as inhibition of EtBr efflux measuring normalized fluorescence at half the MIC measured for 60 mins by spectrophotometry relative to control
[13] = test system: Mycolicibacterium smegmatis MC2 155; assay: Inhibition of Multidrug resistance efflux pump in Mycobacterium smegmatis mc2 155 assessed as modulation of ethambutol-mediated antibacterial activity measuring reduction in MIC at 1/2 of MIC after 72 hrs by MTT assay relative to control; summary of the method: as §1
[14] = test system: Mycolicibacterium smegmatis MC2 155; assay: Inhibition of Multidrug resistance efflux pump in Mycobacterium smegmatis mc2 155 assessed as modulation of isoniazid-mediated antibacterial activity measuring ratio of isoniazid MIC to isoniazid and compound MIC at 4 mg/L after 72 hrs by MTT assay; summary of the method: as §1
[15] = test system: Mycolicibacterium smegmatis MC2 155; assay: Inhibition of Multidrug resistance efflux pump in Mycobacterium smegmatis mc2 155 assessed as modulation of rifampicin-mediated antibacterial activity measuring ratio of rifampicin MIC to rifampicin and compound MIC at 4 mg/L after 72 hrs by MTT assay; summary of the method: as §1
[16] = test system: Mycolicibacterium smegmatis MC2 155; assay: Inhibition of Multidrug resistance efflux pump in Mycobacterium smegmatis mc2 155 assessed as modulation of EtBr-mediated antibacterial activity measuring ratio of EtBr MIC to EtBr and compound MIC at 4 mg/L after 72 hrs by MTT assay; summary of the method: as §1

O[C@@H](CCc1ccccc1)C[C@H](O)/C=C/c1ccccc1 gave a fractional inhibitory concentration index (FICI) [1] of 0.75, a Ratio [2] of 8 and a Ratio [3] of 4. For the same compound, the Ratio [4] was 2, the Ratio [5] was 2 and the fold change (FC) [6] was 4. For the same compound, the RFU [7] was 16500, the MIC [8] was ≥ 128 µg/mL and the fractional inhibitory concentration index (FICI) [9] was 0.25. The fold change (FC) [10] was 4, the Ratio [11] was 2 and the normalized EtBr fluorescence relative to control [12] was 0.746.

For CCCCCCCCCCCCCCCCCC(=O)O [STEARIC ACID], the Ratio [2] was 1, the Ratio [4] was 0.5 and the MIC [8] was ≥ 128 µg/mL.

CC[C@@H](CO)NCCN[C@@H](CC)CO [ETHAMBUTOL] gave an MIC [8] of 1 µg/mL (≈ 4.89 µM).

NNC(=O)c1ccncc1 [ISONIAZID] showed an MIC [8] of 4 µg/mL (≈ 29.2 µM).

In the case of CN(C)CCCN1c2ccccc2Sc2ccc(Cl)cc21 [CHLORPROMAZINE], the MIC [8] is reported as 64 µg/mL (≈ 201 µM).

O=C1C[C@@H](c2ccccc2)Oc2cc(O)cc(O)c21 [PINOCEMBRIN] was tested, and the fractional inhibitory concentration index (FICI) [1] was 1.5, the Ratio [2] was 4 and the Ratio [3] was 2. The Ratio [4] was 1, the Ratio [5] was 1 and the fold change (FC) [13] was 2. It also gave an RFU [7] of 11200, an MIC [8] of 128 µg/mL (≈ 499 µM) and a fractional inhibitory concentration index (FICI) [9] of 0.5. For the same compound, the fold change (FC) [10] was 4, the Ratio [11] was 2 and the normalized EtBr fluorescence relative to control [12] was 0.765.

For CC/C=C\C/C=C\C/C=C\CCCCCCCC(=O)O [LINOLENIC ACID], the fold change (FC) [6] was 4, the MIC [8] was 8 µg/mL (≈ 28.7 µM) and the Ratio [14] was 1. The Ratio [15] was 4, the fold change (FC) [10] was 4 and the Ratio [16] was 4.

COc1ccc(CCN(C)CCCC(C#N)(c2ccc(OC)c(OC)c2)C(C)C)cc1OC (configuration not stated) [VERAPAMIL] was tested, and the MIC [8] was 512 µg/mL (≈ 1130 µM).
